Tests used:
male NIH Swiss mice [1] = assay: Thermoregulation assay; type: in vivo; conditions: 10 mg/kg intraperitoneal, Figure 5
Procedure, shortened: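 Under isoflurane, a glass-encapsulated radiotelemetry probe was implanted in the peritoneal cavity. Mice recovered at least 7 days and were housed singly. On test days they were weighed, and baseline core temperature was recorded for at least 1 h. Drug or equal-volume vehicle was then injected, 4–8 mice per group. […] Data are mean ± SEM, analysed by one-way ANOVA with Tukey post-test.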

CB1Rs = conditions: cited from earlier work
[2] = target: CB1Rs endogenously expressed in Neuro2A cells (Mus musculus, UniProt P47746); assay: Adenylyl cyclase assay in Neuro2A cells; type: cell-based; conditions: for inhibition of AC-activity via CB1Rs (concentration-effect curves): Neuro2A cells, Figure 3A; for antagonism of AC-inhibition produced by the CB1R full agonist 3: 1 μM concentration of antagonist, 10^−7 M concentration of 3, Figure 3B
CB1Rs endogenously expressed in Neuro2A cells, sequence (P47746 whole entry): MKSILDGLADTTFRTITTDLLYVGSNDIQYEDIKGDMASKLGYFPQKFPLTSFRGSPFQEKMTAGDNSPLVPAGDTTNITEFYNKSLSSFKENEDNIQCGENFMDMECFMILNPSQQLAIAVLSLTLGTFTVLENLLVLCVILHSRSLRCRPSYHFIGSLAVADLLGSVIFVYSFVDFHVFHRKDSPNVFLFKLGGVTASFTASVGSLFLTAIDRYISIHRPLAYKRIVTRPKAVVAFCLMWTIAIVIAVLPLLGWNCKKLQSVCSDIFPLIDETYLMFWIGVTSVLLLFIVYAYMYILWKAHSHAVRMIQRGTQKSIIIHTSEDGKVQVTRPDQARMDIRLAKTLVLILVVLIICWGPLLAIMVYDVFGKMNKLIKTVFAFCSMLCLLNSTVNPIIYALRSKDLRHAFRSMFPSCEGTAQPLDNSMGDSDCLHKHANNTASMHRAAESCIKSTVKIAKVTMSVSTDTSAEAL

CB2Rs in CHO-hCB2 cells = CB2Rs in CHO-hCB2 cells (Homo sapiens, UniProt P34972); assay: Adenylyl cyclase assay in CHO-hCB2 cells; type: cell-based; conditions: Figure 4A
CB2Rs in CHO-hCB2 cells, sequence (P34972 whole entry): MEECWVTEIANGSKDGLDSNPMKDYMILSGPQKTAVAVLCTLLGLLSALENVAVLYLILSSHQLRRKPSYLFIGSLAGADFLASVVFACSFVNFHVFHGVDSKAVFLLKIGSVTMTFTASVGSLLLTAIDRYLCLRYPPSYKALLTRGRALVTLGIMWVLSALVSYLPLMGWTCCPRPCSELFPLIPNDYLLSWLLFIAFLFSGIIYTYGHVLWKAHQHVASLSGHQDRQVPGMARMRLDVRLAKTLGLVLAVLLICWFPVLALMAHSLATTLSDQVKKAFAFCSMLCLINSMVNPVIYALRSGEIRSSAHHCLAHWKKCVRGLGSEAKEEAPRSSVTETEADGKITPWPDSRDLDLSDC

male NIH Swiss mice [3] = assay: Oral EtOH self-administration; type: in vivo; conditions: 10 mg/kg i.p. daily for 10 days
CHO-WT cells = assay: Adenylyl cyclase assay in CHO-WT cells not expressing CB2Rs; type: cell-based; conditions: Figure 4B

SMILES	hypothermic effect (core body temperature) (male NIH Swiss mice [1])	intrinsic activity at CB1Rs in [35S]GTPγS functional assay (CB1Rs)	inhibition of AC-activity via CB1Rs (concentration-effect curves) [2]	inhibition of AC-activity at CB2Rs (concentration-effect curves) (CB2Rs in CHO-hCB2 cells)	antagonism of AC-inhibition produced by the CB1R full agonist 3 [2]	EtOH preference (two-bottle choice, 10% EtOH vs water) (male NIH Swiss mice [3])	body weight across the treatment period (male NIH Swiss mice [3])	total fluid consumption (male NIH Swiss mice [3])	modification of AC-activity in CHO-WT cells (CHO-WT cells)
CCCCn1cc(C(=O)c2cccc3ccccc23)c2ccccc21 [Compound 3, (1-butyl-1H-indol-3-yl)(naphthalen-1-yl)methanone]	elicited a profound hypothermic effect								
CCCCn1cc(C(=O)c2cccc3ccccc23)c2cccc(O)c21 [Compound 4, reference compound]		lacks intrinsic activity	50–60%						
CCCCn1cc(Cc2cccc3ccccc23)c2cccc(OC)c21 [Compound 27, 1-Butyl-7-methoxy-3-(naphthalen-1-ylmethyl)-1H-indole]			very little inhibition of AC-activity	40–50%	antagonize AC-inhibition produced by CB1R-agonist	reduced EtOH preference	did not decrease body weight	without affecting total fluid consumption	neither 27 nor 30 significantly modified AC-activity
CCCCn1cc(-c2ccc3ccccc3c2)c2cccc(OC)c21 [Compound 30, 1-Butyl-7-methoxy-3-(naphthalen-2-yl)-1H-indole]			very little inhibition of AC-activity	40–50%	antagonize AC-inhibition produced by CB1R-agonist	reduced EtOH preference	did not decrease body weight	without affecting total fluid consumption	neither 27 nor 30 significantly modified AC-activity
CC1=CC[C@@H]2[C@@H](C1)c1c(O)cc(CC#CCCCNS(C)(=O)=O)cc1OC2(C)C [Compound O-2050, reference compound]					significantly antagonized AC-inhibition				
Cc1c(C(=O)NN2CCCCC2)nn(-c2ccc(Cl)cc2Cl)c1-c1ccc(Cl)cc1 [rimonabant, reference compound]						decreased EtOH preference	decreased body weight	without altering total fluid intake	
